Measurements: ChEMBL document CHEMBL1129516, “Design, synthesis, and biological activities of cyclic lactam peptide analogues of dynorphine A(1-11)-NH2” (J Med Chem, 1996)

Assays:
[1] = Relative binding to delta and kappa opioid receptors (ratio of IC50)
[2] = system: Kappa opioid receptor (Cavia porcellus); assay: Central (GPB) and Peripheral (GPI) Nervous Systems Selectivity at kappa Opioid Receptor
[3] = Relative binding to mu and kappa opioid receptors (ratio of IC50)
[4] = target: Kappa-type opioid receptor (Cavia porcellus, UniProt P41144); assay: Inhibition of [3H]U-69593 binding to Opioid receptor kappa 1 of plasma membrane homogenates of guinea pig brain; format: cell-free
Kappa-type opioid receptor, sequence (P41144 whole entry): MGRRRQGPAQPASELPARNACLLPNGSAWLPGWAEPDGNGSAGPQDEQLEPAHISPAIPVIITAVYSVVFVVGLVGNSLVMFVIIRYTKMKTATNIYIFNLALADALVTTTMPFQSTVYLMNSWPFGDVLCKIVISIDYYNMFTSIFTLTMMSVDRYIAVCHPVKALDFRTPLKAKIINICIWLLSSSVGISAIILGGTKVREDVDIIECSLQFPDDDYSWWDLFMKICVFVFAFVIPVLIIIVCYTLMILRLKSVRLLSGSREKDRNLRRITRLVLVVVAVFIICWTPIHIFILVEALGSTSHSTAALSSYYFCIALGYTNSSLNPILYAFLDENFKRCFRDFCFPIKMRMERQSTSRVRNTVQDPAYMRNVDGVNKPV

Mu-type opioid receptor = Mu-type opioid receptor (Cavia porcellus, UniProt P97266); assay: Inhibition of [3H]DAMGO binding to Opioid receptor mu 1 of guinea pig brain membrane homogenates
Mu-type opioid receptor, sequence (P97266 whole entry): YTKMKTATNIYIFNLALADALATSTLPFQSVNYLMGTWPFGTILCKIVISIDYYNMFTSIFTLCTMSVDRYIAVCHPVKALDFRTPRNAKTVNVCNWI

Cavia porcellus = species on record: Cavia porcellus; assay: Ability to inhibit the electrically evoked contraction of the guinea pig ileum; format: functional, organism-based
How it was run: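 Longitudinal muscle-myenteric plexus strips from male Hartley guinea pigs (250-500 g) in 37 °C oxygenated Krebs, 1 g tension, transmural stimulation 0.1 Hz, 0.4-ms supramaximal pulses. At least four tissues; IC50 by Hill equation fit.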

Row | SMILES | IC50 [4] [nM] | IC50 (Mu-type opioid receptor) [nM] | IC50 (Cavia porcellus) [nM] | other results
1 | CC[C@H](C)[C@H](NC(=O)[C@H](CCCN=C(N)N)NC(=O)[C@@H]1CCCCNC(=O)C[C@@H](NC(=O)[C@@H](N)Cc2ccc(O)cc2)C(=O)NCC(=O)N[C@H](Cc2ccccc2)C(=O)N[C@@H](CC(C)C)C(=O)N1)C(=O)N[C@@H](CCCN=C(N)N)C(=O)N1CCC[C@@H]1C(=O)N[C@H](CCCCN)C(N)=O |  |  |  | Selectivity [1]: 9.1 Ratio; Ratio [2]: 160 Ratio; Selectivity [3]: 29.8 Ratio
2 | CC[C@H](C)[C@H](NC(=O)[C@H](CCCN=C(N)N)NC(=O)[C@H](CCCN=C(N)N)NC(=O)[C@H](CCCCN)NC(=O)[C@H](Cc1ccccc1)NC(=O)CNC(=O)CNC(=O)[C@@H](N)Cc1ccc(O)cc1)C(=O)N[C@@H](CC(=O)O)C(=O)N1CCC[C@H]1C(=O)N[C@@H](CCCCN)C(N)=O | 35 | 400 |  | 
3 | CC[C@H](C)[C@H](NC(=O)[C@H](CCCN=C(N)N)NC(=O)[C@@H]1CCCCNC(=O)C[C@@H](NC(=O)[C@@H](N)Cc2ccc(O)cc2)C(=O)NCC(=O)N[C@@H](Cc2ccccc2)C(=O)N[C@@H](CC(C)C)C(=O)N1)C(=O)N[C@@H](CCCN=C(N)N)C(=O)N1CCC[C@H]1C(=O)N[C@@H](CCCCN)C(N)=O |  |  | 16000 | 
4 | CC[C@H](C)[C@H](NC(=O)[C@H](CCCNC(=N)N)NC(=O)[C@H](CCCCN)NC(=O)[C@H](CC(C)C)NC(=O)[C@H](Cc1ccccc1)NC(=O)CNC(=O)[C@H](CC(=O)O)NC(=O)[C@@H](N)Cc1ccc(O)cc1)C(=O)N[C@@H](CCCNC(=N)N)C(=O)N1CCC[C@H]1C(=O)N[C@@H](CCCCN)C(N)=O | 1.5 | 0.08 |  | 
5 | CC[C@H](C)[C@H](NC(=O)[C@H](CCCN=C(N)N)NC(=O)[C@H](CCCN=C(N)N)NC(=O)[C@H](CCCCN)NC(=O)[C@H](Cc1ccccc1)NC(=O)CNC(=O)CNC(=O)[C@@H](N)Cc1ccc(O)cc1)C(=O)N[C@H](CC(=O)O)C(=O)N1CCC[C@H]1C(=O)N[C@@H](CCCCN)C(N)=O |  |  | 4160 | 
6 | CC[C@H](C)[C@H](NC(=O)[C@H]1CCCCNC(=O)C[C@@H](NC(=O)CNC(=O)[C@@H](N)Cc2ccc(O)cc2)C(=O)N[C@H](Cc2ccccc2)C(=O)N[C@@H](CC(C)C)C(=O)N[C@H](CCCN=C(N)N)C(=O)N1)C(=O)N[C@@H](CCCN=C(N)N)C(=O)N1CCC[C@@H]1C(=O)N[C@H](CCCCN)C(N)=O | 25 | 740 | 1500 | 
7 | CC[C@H](C)[C@H](NC(=O)[C@H](CCCNC(=N)N)NC(=O)[C@@H]1CCCCNC(=O)C[C@@H](NC(=O)[C@@H](N)Cc2ccc(O)cc2)C(=O)NCC(=O)N[C@@H](Cc2ccccc2)C(=O)N[C@@H](CC(C)C)C(=O)N1)C(=O)N[C@@H](CCCNC(=N)N)C(=O)N1CCC[C@H]1C(=O)N[C@@H](CCCCN)C(N)=O | 100 | 2980 |  | 
8 | CC[C@@H](C)[C@H]1NC(=O)[C@H](CCCN=C(N)N)NC(=O)[C@@H](CCCN=C(N)N)NC(=O)[C@H](NC(=O)[C@@H](Cc2ccccc2)NC(=O)CNC(=O)CNC(=O)[C@H](N)Cc2ccc(O)cc2)CCCCNC(=O)C[C@H](C(=O)N2CCC[C@H]2C(=O)N[C@H](CCCCN)C(N)=O)NC1=O | 100 | 120 | 9300 | 
9 | CC[C@H](C)[C@H](NC(=O)[C@H](CCCCN)NC(=O)[C@H](CCCNC(=N)N)NC(=O)[C@H](CC(C)C)NC(=O)[C@H](Cc1ccccc1)NC(=O)[C@H](CC(=O)O)NC(=O)CNC(=O)[C@@H](N)Cc1ccc(O)cc1)C(=O)N[C@@H](CCCNC(=N)N)C(=O)N1CCC[C@H]1C(=O)N[C@@H](CCCCN)C(N)=O | 190 | 1320 |  | 
10 | CC[C@H](C)[C@H](NC(=O)[C@H](CCCCN)NC(=O)[C@H](CCCN=C(N)N)NC(=O)[C@H](CC(C)C)NC(=O)[C@H](Cc1ccccc1)NC(=O)[C@@H](CC(=O)O)NC(=O)CNC(=O)[C@@H](N)Cc1ccc(O)cc1)C(=O)N[C@@H](CCCN=C(N)N)C(=O)N1CCC[C@@H]1C(=O)N[C@H](CCCCN)C(N)=O |  |  |  | Selectivity [1]: 19 Ratio; Ratio [2]: 110 Ratio; Selectivity [3]: 14 Ratio
11 | CC[C@H](C)[C@H](NC(=O)[C@H](CCCNC(=N)N)NC(=O)[C@@H]1CCCCNC(=O)C[C@H](NC(=O)[C@@H](N)Cc2ccc(O)cc2)C(=O)NCC(=O)N[C@@H](Cc2ccccc2)C(=O)N[C@@H](CC(C)C)C(=O)N1)C(=O)N[C@@H](CCCNC(=N)N)C(=O)N1CCC[C@H]1C(=O)N[C@@H](CCCCN)C(N)=O | 110 | 3.4 |  | 
12 | CC[C@H](C)[C@H](NC(=O)[C@H](CCCN=C(N)N)NC(=O)[C@@H]1CCCCNC(=O)C[C@H](NC(=O)[C@@H](N)Cc2ccc(O)cc2)C(=O)NCC(=O)N[C@@H](Cc2ccccc2)C(=O)N[C@@H](CC(C)C)C(=O)N1)C(=O)N[C@@H](CCCN=C(N)N)C(=O)N1CCC[C@H]1C(=O)N[C@@H](CCCCN)C(N)=O |  |  | 610 | 
13 | CC[C@H](C)[C@H](NC(=O)[C@H]1CCCCNC(=O)C[C@H](NC(=O)CNC(=O)[C@@H](N)Cc2ccc(O)cc2)C(=O)N[C@H](Cc2ccccc2)C(=O)N[C@@H](CC(C)C)C(=O)N[C@H](CCCN=C(N)N)C(=O)N1)C(=O)N[C@@H](CCCN=C(N)N)C(=O)N1CCC[C@@H]1C(=O)N[C@H](CCCCN)C(N)=O | 4.9 | 310 | 600 | 
14 | CC[C@H](C)[C@H](NC(=O)[C@H](CCCN=C(N)N)NC(=O)[C@H](CCCCN)NC(=O)[C@H](CC(C)C)NC(=O)[C@H](Cc1ccccc1)NC(=O)CNC(=O)[C@H](CC(=O)O)NC(=O)[C@@H](N)Cc1ccc(O)cc1)C(=O)N[C@@H](CCCN=C(N)N)C(=O)N1CCC[C@H]1C(=O)N[C@@H](CCCCN)C(N)=O |  |  | 14.2 | 
15 | CC[C@@H](C)[C@H]1NC(=O)[C@H](CCCNC(=N)N)NC(=O)[C@@H](CCCNC(=N)N)NC(=O)[C@H](NC(=O)[C@@H](Cc2ccccc2)NC(=O)CNC(=O)CNC(=O)[C@H](N)Cc2ccc(O)cc2)CCCCNC(=O)C[C@@H](C(=O)N2CCC[C@H]2C(=O)N[C@H](CCCCN)C(N)=O)NC1=O | 6.6 | 12 | 2500 | 
16 | CC[C@H](C)[C@H](NC(=O)[C@H](CCCCN)NC(=O)[C@H](CCCN=C(N)N)NC(=O)[C@H](CC(C)C)NC(=O)[C@H](Cc1ccccc1)NC(=O)[C@H](CC(=O)O)NC(=O)CNC(=O)[C@@H](N)Cc1ccc(O)cc1)C(=O)N[C@@H](CCCN=C(N)N)C(=O)N1CCC[C@@H]1C(=O)N[C@H](CCCCN)C(N)=O |  |  |  | Selectivity [1]: 9.5 Ratio; Ratio [2]: 72 Ratio; Selectivity [3]: 7 Ratio
17 | CC[C@H](C)[C@H](NC(=O)[C@H](CCCN=C(N)N)NC(=O)[C@@H]1CCCCNC(=O)C[C@H](NC(=O)[C@@H](N)Cc2ccc(O)cc2)C(=O)NCC(=O)N[C@H](Cc2ccccc2)C(=O)N[C@@H](CC(C)C)C(=O)N1)C(=O)N[C@@H](CCCN=C(N)N)C(=O)N1CCC[C@@H]1C(=O)N[C@H](CCCCN)C(N)=O |  |  |  | Selectivity [1]: 0.11 Ratio; Ratio [2]: 5.6 Ratio; Selectivity [3]: 0.03 Ratio
18 | CC[C@H](C)[C@H](NC(=O)[C@H](CCCCN)NC(=O)[C@H](CCCN=C(N)N)NC(=O)[C@H](CC(C)C)NC(=O)[C@H](Cc1ccccc1)NC(=O)[C@H](CC(=O)O)NC(=O)CNC(=O)[C@@H](N)Cc1ccc(O)cc1)C(=O)N[C@@H](CCCN=C(N)N)C(=O)N1CCC[C@H]1C(=O)N[C@@H](CCCCN)C(N)=O |  |  | 13300 | 
19 | CC[C@H](C)[C@H](NC(=O)[C@H](CCCCN)NC(=O)[C@H](CCCN=C(N)N)NC(=O)[C@H](CC(C)C)NC(=O)[C@H](Cc1ccccc1)NC(=O)[C@@H](CC(=O)O)NC(=O)CNC(=O)[C@@H](N)Cc1ccc(O)cc1)C(=O)N[C@@H](CCCN=C(N)N)C(=O)N1CCC[C@H]1C(=O)N[C@@H](CCCCN)C(N)=O |  |  | 4900 | 
20 | CC[C@H](C)[C@H](NC(=O)[C@H](CCCNC(=N)N)NC(=O)[C@H](CCCNC(=N)N)NC(=O)[C@H](CCCCN)NC(=O)[C@H](Cc1ccccc1)NC(=O)CNC(=O)CNC(=O)[C@@H](N)Cc1ccc(O)cc1)C(=O)N[C@H](CC(=O)O)C(=O)N1CCC[C@H]1C(=O)N[C@@H](CCCCN)C(N)=O | 17.5 | 555 |  | 
21 | CC[C@H](C)[C@H](NC(=O)[C@H](CCCCN)NC(=O)[C@H](CCCNC(=N)N)NC(=O)[C@H](CC(C)C)NC(=O)[C@H](Cc1ccccc1)NC(=O)[C@@H](CC(=O)O)NC(=O)CNC(=O)[C@@H](N)Cc1ccc(O)cc1)C(=O)N[C@@H](CCCNC(=N)N)C(=O)N1CCC[C@H]1C(=O)N[C@@H](CCCCN)C(N)=O | 47 | 660 |  | 
